B2AR ag: agonists of human beta-2 adrenergic receptor inducing internalization | P07550 | response, % (concentration not given with the values) | Am2.2-beta2AR cells, FAP receptor internalization, flow cytometry | 340,000 tested, 0.43% active;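 active = response above a set limit, near 3 SD of response in nonfluorescent compounds, cut at about 42% in these data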
Target sequence (P07550 whole entry, looked up): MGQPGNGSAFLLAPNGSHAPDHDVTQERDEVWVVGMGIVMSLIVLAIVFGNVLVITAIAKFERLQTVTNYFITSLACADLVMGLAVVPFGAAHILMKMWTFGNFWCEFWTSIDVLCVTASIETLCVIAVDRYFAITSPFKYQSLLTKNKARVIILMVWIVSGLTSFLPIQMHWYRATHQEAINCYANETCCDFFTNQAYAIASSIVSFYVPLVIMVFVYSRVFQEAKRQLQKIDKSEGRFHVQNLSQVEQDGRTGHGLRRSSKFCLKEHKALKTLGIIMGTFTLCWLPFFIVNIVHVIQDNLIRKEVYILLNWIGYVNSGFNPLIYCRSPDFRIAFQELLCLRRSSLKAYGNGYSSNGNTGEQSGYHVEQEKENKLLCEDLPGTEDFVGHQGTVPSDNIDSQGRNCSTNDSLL
V-ATPase pH: alters yeast V-ATPase proton transport; S. cerevisiae, pHLuorin cytosolic pH fluorescence; response, % at 10 µM; 350,000 tested, 0.37% active; AID 504577; in the data active = response mostly above about 7.3%, no sharp cut-off; inactive = mostly below about 5.4%; also: actives read high
rCAG binder: binds r(CAG) RNA repeats. r(CAG) RNA repeat, TO-PRO-1 dye displacement fluorescence. inhibition, % at 3 µM. 370,000 tested, 1.3% active;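 active = inhibition above the plate cutoff, the mean of all test compounds on that plate plus 3 SD, cut at about 35% in these data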;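 also: higher means more dye released from RNA so lower well fluorescence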
MPTP block: blocks calcium-induced mitochondrial swelling | 360,000 tested, 1.4% active | AID 602449 | isolated mouse mitochondria, Ca2+ swelling absorbance, 30 min | inhibition, % at 10 µM;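 active = inhibition of 50% or more, scaled per plate between neutral and stimulator controls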
Granule exo inh: lytic granule exocytosis inhibition; 360,000 tested, 0.66% active; inhibition, % at 10 µM; TALL-104 LAMP-1 surface exposure, flow cytometry; cells stimulated with thapsigargin and PMA;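 active = inhibition above about 55%, limit read from the data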
T cell HTS: T cell immune modulators affecting CD8 T cell-vesicle binding. 2C CD8+ T cell-vesicle binding, flow cytometry; hits give low values. response (vesicle binding), % at 7 µM. 330,000 tested, 0.068% active. AID 2052;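 active = response, share of CD8 T cells binding vesicles, and their 90th percentile fluorescence all below set limits, cut at about 80% in these data, passing the limit was not always enough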;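 also: values below 100% mean blocked vesicle binding to the CD8+ T cells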
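Incubation: binding step 1.5 h, 37 °C, antibody labelling 20 min, ice; system: murine 2C transgenic CD8+ T lymphocytes; technique: cytometric PE anti-B7-1 and Alexa647 anti-CD8 signals after 1% paraformaldehyde fixation; also added: QL9-charged Drosophila Ld/ICAM-1/B7-1 vesicles; control set: naked versus QL9-loaded vesicles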
rCAG bind conf: r(CAG) RNA repeat binding, confirmation; AID 652065; inhibition, % at 3 µM; shares compounds with rCAG binder; 4,300 tested, 70% active; TO-PRO-1 dye displacement fluorescence;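 active = inhibition above a per-plate cutoff, the mean inhibition of sample wells plus 3 SD, cut at about 35% in these data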;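 also: loss of TO-PRO-1 fluorescence as compound displaces dye from 1x1 AA loop RNA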
DNA CAG counter: disrupts DNA CAG TO-PRO-1 complex, flagging rCAG hits; inhibition, % at 3 µM; d(CAG) DNA oligo TO-PRO-1 dye displacement, fluorescence; AID 652068; shares compounds with rCAG binder; 4,300 tested, 94% active;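 active = inhibition above its plate's cutoff, the mean test-well inhibition plus 3 SD, cut at about 4.8% in these data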;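 also: hits displace the dye from DNA and so lower well fluorescence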
dCAG dye DR: disrupts DNA CAG TO-PRO-1 complex in dose response | shares compounds with rCAG binder | DNA CAG/GTC duplex TO-PRO-1 dye displacement fluorescence | IC50, µM | 250 tested, 20% active; in the data active = IC50 below about 10 µM
A number is an active result; - = inactive; . = no result shown. Most compounds without a hit are left out; they make up all but 3.8% or so of the library.

SMILES	B2AR ag	V-ATPase pH	rCAG binder	MPTP block	Granule exo inh	T cell HTS	rCAG bind conf	DNA CAG counter	others
CCOC(=O)C1=C(C)NC(SCc2cc(=O)[nH][nH]2)=C(C#N)C1c1cccs1 (stereo not drawn)	-	-	58.7	-	-	-	39.1	17.2
COc1ccccc1OCCCOc1cccc(/C=C2\SC(=O)NC2=O)c1	-	-	77.7	-	-	-	83.2	51.1
C[C@H]1C2CC(OC(=O)Nc3cccc(Cl)c3)C(C2)[C@H]2CCCCN21 (stereo partly drawn)	.	.	-	.	.	.	.	.
O=c1c(C=Nc2cccc(C(F)(F)F)c2)c[nH]n1-c1cccc(Cl)n1	-	-	-	-	-	-	.	.
CCOc1cc(/C=C2\SC(=S)N(NS(=O)(=O)c3ccc(C)cc3)C2=O)ccc1O	-	-	69.9	-	-	-	49.7	19.1
O=C(Nc1cccc(Br)c1)c1ccc2nc(N3C(=O)CCC3=O)sc2c1	-	-	44	-	-	-	-	9.7
CCc1ccc([C@@H]2CC=C(C(=O)O)[C@H](c3cccc(Cl)c3)N2S(=O)(=O)c2ccc(C)cc2)cc1	-	-	81.6	-	-	-	76.1	35.5
CCOc1ccc(Oc2ccc(NS(=O)(=O)c3ccc(CCC(=O)O)cc3)cc2)cc1	.	-	43	-	-	.	38	11
CCCCCCCC/C=C\CCCCCCCC(=O)NCCc1ccc(O)c(O)c1	-	-	47.3	-	-	-	-	7.2
CC(C)=C1C(=O)NN(c2ccc(C)c(Cl)c2)C1=O	-	-	93.6	-	-	-	-	8.1
O=C(CSc1nnc(-c2ccccc2)n1-c1ccccc1)NN=C/C=C\c1ccccc1[N+](=O)[O-]	.	.	-	.	.	.	.	.
C[C@H](CO)N1C[C@H](C)[C@@H](CN(C)C(=O)c2ccc(F)cc2)Oc2cc(Br)ccc2S1(=O)=O	.	-	-	-	-	.	.	.
Cn1c(=O)c2cc(S(=O)(=O)N3CCN(c4ccc(F)cc4)CC3)ccc2n(C)c1=O	.	.	-	.	.	.	.	.
O=C(NC1=NCCS1)c1cccc(Br)c1	-	-	-	-	-	-	.	.
Cc1ccccc1C(=O)Nc1cccc(C(=O)N/N=C/c2cc(Cl)cc([N+](=O)[O-])c2O)c1	-	-	87	-	-	-	73	36
C/C(=N\N=C(/N)SC1CC(=O)N(c2cccc(Cl)c2)C1=O)c1cccs1 (stereo not drawn)	-	-	53.9	-	-	-	72.6	28.6	dCAG dye DR=-
C/C(=N\NC(=O)c1ccccc1)c1cc2cc([N+](=O)[O-])ccc2oc1=O	-	-	50	-	-	-	44	15
Cc1cc(N2C(=O)C(O)=C(C(=O)c3cc4ccccc4o3)C2c2cccc(Br)c2)no1 (stereo not drawn)	-	-	69.5	-	-	-	79.3	45.8
COc1ccc2[nH]c3c(c2c1)CCN[C@]31C(=O)N(Cc2cn(Cc3ccccc3)nn2)c2ccccc21	.	.	-	.	.	.	.	.
CN(C)CCNc1ncnc2oc(-c3ccccc3)c(-c3ccccc3)c12	-	-	-	-	-	-	.	.
CC(C)CCN(C)C1CCN(C(=O)Nc2ccc3c(c2)OCO3)CC1	.	.	-	.	.	.	.	.
N=c1c(S(=O)(=O)c2ccc(Br)cc2)cc2c(=O)n3ccccc3nc2n1Cc1ccco1	-	-	-	-	-	-	.	.
N#Cc1ccc(OCCCN2CCC(C(O)(c3ccccc3)c3ccccc3)CC2)cc1	.	.	-	.	.	.	.	.
O=C(/C=C(\Nc1ccc(Br)c(F)c1)c1ccccc1)c1ccccc1	.	.	-	.	.	.	.	.
COC(=O)c1sc(-c2ccc(Cl)cc2)cc1NC(=O)c1ccccc1C(=O)O	-	-	70.5	-	-	-	80.0	46.0
SMILES	B2AR ag	V-ATPase pH	rCAG binder	MPTP block	Granule exo inh	T cell HTS	rCAG bind conf	DNA CAG counter	others
Cc1c(OCC(=O)NC(Cc2ccc(Cl)cc2)C(=O)O)ccc2c1oc(=O)c1ccccc12 (stereo not drawn)	-	-	-	-	-	-	.	.
CCS(=O)(=O)C1=NN2C(=N)/C(=C\c3ccc(SCc4ccco4)o3)C(=O)N=C2S1	-	-	85	-	-	.	89	70
COC(=O)[C@]12CCCCC=C1N(Cc1ccc(OC)cc1)C(=O)[C@@H]2CC(=O)NCCCCc1ccccc1	.	.	-	.	.	.	.	.
CCOc1ccc(S(=O)(=O)Nc2cc(NS(=O)(=O)c3ccc(OCC)cc3)cc(C(=O)O)c2)cc1	-	-	58	-	-	-	60	24
CC(C)=CCC[C@H](C)CC1Cc2[nH]c(=S)[nH]c(=O)c2C(c2ccc(Cl)cc2)O1 (stereo partly drawn)	.	.	35	-	-	.	42	16
COc1ccc(C)cc1NC(=O)NNC(=O)c1cc2ccccc2cc1O	-	-	58.0	-	-	-	41.9	14.6
COc1cc(/C=C2/SC(=O)NC2=O)ccc1OCc1ccccc1	-	-	59.2	-	-	-	50.7	12.8
CC1=NN(c2ccccc2)C(=O)C1=Cc1ccccc1	.	-	-	-	-	.	.	.
O=C(CN1C(=O)/C(=C2/SC(=S)N(CCS(=O)(=O)O)C2=O)c2ccccc21)Nc1cccc(Br)c1	-	-	73	-	-	-	80	49
COC(=O)c1cc(-c2cc(Cl)cc(Cl)c2)c(=O)n2c1CCC2	.	.	-	.	.	.	.	.
CN(CC(=O)Nc1ccc(Cl)c(Cl)c1)C1CCCCC1	-	-	-	-	-	-	.	.
Cc1c(Cc2ccccc2)c(=O)oc2c(C)c(OCC(=O)N[C@@H](Cc3ccccc3)C(=O)O)ccc12	-	-	47	-	-	-	70	29	dCAG dye DR=-
CC1(C(=O)NS(=O)(=O)c2cccc(C#N)c2)CCN1C(=O)c1ccccc1CCc1ccccc1 (stereo not drawn)	.	.	45.8	-	-	.	38.9	9.5
Cc1onc(-c2ccc(Cl)cc2)c1-c1ccn(S(=O)(=O)c2ccccc2Cl)n1	.	.	-	.	.	.	.	.
COC(=O)c1sccc1NC(=O)c1ccccc1C(=O)O	-	-	-	-	-	-	.	.
COc1ccc(NC(=O)c2ccccc2NS(=O)(=O)c2ccc(C)cc2)c([N+](=O)[O-])c1	-	-	56	-	-	-	60	25
O=C1N=c2ccccc2=C1c1sc(=S)n(NC(=O)c2ccccc2)c1O	-	-	60.6	-	-	-	40.6	19.7
COC(=O)C1=C(C)N(Cc2cccc(C(F)(F)F)c2)C(=NCc2ccc(OC)cc2)NC1c1ccccc1 (stereo not drawn)	.	.	-	.	.	.	.	.
C=CCn1c(Cc2cccs2)nnc1SCC(=O)Nc1cccc2ccccc12	.	.	-	.	.	.	.	.
CCCOc1ccc(C(=O)Nc2cccnc2)cc1	-	-	-	-	-	-	.	.
O=C(O)/C(=C\c1ccccc1OC(F)F)c1ccc(-c2ccccc2)cc1	-	-	48.4	-	-	-	41.8	13.4

Screening data (PubChem BioAssay)
